Laboratory results: ChEMBL document CHEMBL1142359 (J Med Chem, 2008)

How the values were obtained:
[1] = molecular target: T1, Sodium/glucose cotransporter 2 (Homo sapiens, UniProt P31639); experiment: Inhibition of human SGLT2 expressed in CHO cells assessed as inhibition of [14C]AMG accumulation; type: cell-based
T1 sequence (P31639 whole entry): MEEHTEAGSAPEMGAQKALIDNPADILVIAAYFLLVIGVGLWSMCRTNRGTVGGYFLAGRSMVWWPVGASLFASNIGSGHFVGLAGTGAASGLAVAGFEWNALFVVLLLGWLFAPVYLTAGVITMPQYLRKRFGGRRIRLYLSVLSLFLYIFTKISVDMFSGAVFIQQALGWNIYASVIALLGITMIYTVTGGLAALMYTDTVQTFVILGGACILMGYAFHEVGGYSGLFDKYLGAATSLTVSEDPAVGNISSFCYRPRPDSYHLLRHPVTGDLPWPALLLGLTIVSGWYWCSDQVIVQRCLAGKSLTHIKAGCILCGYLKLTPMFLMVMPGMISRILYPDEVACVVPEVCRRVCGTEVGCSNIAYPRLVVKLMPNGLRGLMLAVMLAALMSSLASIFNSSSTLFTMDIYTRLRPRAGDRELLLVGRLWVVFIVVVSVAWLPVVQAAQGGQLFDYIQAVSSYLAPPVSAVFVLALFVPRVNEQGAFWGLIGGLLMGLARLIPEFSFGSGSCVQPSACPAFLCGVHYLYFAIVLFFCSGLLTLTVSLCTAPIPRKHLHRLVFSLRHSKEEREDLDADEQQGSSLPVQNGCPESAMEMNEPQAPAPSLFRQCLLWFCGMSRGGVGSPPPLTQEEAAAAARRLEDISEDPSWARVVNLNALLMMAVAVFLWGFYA
How it was run: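 Radiolabeled α-methyl-D-glucopyranoside accumulation in Chinese hamster ovary cells stably expressing human or rat SGLT2. EC50 is taken as inhibition of that uptake. The assay was run in protein-free buffer, and n is given per value.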

[2] = molecular target: T2, Sodium/glucose cotransporter 2 (Rattus norvegicus, UniProt P53792); experiment: Inhibition of rat SGLT2 expressed in CHO cells assessed as inhibition of [14C]AMG accumulation
T2 sequence (P53792 whole entry): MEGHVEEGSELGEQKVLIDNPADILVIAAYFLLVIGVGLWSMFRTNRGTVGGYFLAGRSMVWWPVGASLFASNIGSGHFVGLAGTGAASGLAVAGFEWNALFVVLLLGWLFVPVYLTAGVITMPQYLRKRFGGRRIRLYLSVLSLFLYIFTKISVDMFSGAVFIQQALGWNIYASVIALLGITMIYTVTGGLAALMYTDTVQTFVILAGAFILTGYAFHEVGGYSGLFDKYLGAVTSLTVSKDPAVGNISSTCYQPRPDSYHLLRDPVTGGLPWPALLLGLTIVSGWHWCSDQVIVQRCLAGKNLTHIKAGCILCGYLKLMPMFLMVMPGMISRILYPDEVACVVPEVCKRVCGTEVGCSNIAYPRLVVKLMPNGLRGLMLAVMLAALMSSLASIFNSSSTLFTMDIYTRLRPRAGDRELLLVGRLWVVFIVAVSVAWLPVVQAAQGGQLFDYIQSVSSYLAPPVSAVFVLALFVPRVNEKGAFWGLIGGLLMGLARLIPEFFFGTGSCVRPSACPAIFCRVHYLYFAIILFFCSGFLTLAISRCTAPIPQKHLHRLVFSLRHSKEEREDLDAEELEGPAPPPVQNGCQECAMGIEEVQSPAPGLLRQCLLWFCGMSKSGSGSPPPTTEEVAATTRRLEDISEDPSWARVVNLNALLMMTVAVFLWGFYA

[3] = Clearance in rat at 1 mg/kg, po after 1.7 hrs; settings: in vivo
[4] = Permeability across human Caco-2 cells
[5] = molecular target: T3, Solute carrier family 2, facilitated glucose transporter member 1 (Homo sapiens) (UniProt P11166); settings: 20 uM
T3 sequence (whole entry): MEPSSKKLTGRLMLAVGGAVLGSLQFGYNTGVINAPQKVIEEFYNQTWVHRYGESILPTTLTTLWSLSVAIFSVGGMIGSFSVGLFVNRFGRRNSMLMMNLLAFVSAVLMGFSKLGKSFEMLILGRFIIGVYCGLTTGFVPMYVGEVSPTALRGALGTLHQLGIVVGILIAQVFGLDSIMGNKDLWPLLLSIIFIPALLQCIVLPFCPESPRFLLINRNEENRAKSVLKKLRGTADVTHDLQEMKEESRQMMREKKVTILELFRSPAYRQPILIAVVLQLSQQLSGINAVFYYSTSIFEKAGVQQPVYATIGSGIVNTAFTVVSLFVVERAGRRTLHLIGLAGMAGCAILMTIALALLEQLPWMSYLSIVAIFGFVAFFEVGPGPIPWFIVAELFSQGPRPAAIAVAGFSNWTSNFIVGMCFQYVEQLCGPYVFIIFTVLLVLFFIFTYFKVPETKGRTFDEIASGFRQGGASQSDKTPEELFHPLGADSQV

[6] = Elimination half life in intra arterially dosed rat; settings: in vivo
[7] = molecular target: T4, Solute carrier family 2, facilitated glucose transporter member 4 (Homo sapiens) (UniProt P14672); settings: 20 uM
T4 sequence (whole entry): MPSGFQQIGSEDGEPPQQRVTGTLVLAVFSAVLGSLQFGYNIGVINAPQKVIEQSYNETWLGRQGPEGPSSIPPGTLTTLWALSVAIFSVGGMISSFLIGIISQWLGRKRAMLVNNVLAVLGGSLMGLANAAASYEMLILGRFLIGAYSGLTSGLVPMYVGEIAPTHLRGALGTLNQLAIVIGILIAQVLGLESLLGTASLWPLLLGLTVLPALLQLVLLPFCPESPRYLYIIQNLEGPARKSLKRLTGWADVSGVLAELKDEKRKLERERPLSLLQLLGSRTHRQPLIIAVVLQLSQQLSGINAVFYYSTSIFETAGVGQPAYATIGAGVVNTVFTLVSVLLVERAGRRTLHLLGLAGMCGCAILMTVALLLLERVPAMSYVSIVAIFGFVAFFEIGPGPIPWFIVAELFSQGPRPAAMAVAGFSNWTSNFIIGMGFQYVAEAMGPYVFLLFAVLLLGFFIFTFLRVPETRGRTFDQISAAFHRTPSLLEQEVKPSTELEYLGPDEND

[8] = Fraction unbound in rat serum at 10 uM
[9] = Fraction unbound in human serum at 10 uM
[10] = Elimination half life in intra arterially dosed dog; settings: in vivo
[11] = Volume of distribution at steady state in rat; settings: in vivo
[12] = Elimination half life in intra arterially dosed monkey; settings: rhesus monkey, in vivo
in vivo = settings: rat, po, 1 mg/kg
[13] = Oral bioavailability in rat; settings: in vivo

Structure (SMILES): COc1ccc(Cc2ccccc2O[C@@H]2O[C@H](CO)[C@@H](O)[C@H](O)[C@H]2O)cc1 [SERGLIFLOZIN A]
- EC50 [1]: 9.2 nM

Structure (SMILES): CCOc1ccc(Cc2cc([C@@H]3O[C@H](CO)[C@@H](O)[C@H](O)[C@H]3O)ccc2Cl)cc1 [DAPAGLIFLOZIN]
- EC50 [2]: 3 nM
- CL/F at 1.7 h [3]: 4.8 mL/min/kg
- Papp [4]: > 15 ×10⁻⁶ cm/s
- inhibition [5]: 8%
- half-life [6]: 4.6 h
- inhibition [7]: 8%
- fraction unbound at 10 µM [8]: 0.03
- fraction unbound at 10 µM [9]: 0.04
- half-life [10]: 7.4 h
- Vd [11]: 1.6 L/kg
- half-life [12]: 3 h
- Cmax at 1.7 h (in vivo): 600 ng/mL
- bioavailability [13]: 84%

Structure (SMILES): Cc1cc(O)c(C(=O)CCc2ccc3occc3c2)c(O[C@@H]2O[C@H](CO)[C@@H](O)[C@H](O)[C@H]2O)c1
- EC50 [1]: 6.6 nM

Structure (SMILES): CCNC(=O)c1c(O)c(Cc2ccc(OC)cc2)cc([C@@H]2O[C@H](CO)[C@@H](O)[C@H](O)[C@H]2O)c1O
- EC50 [1]: 1300 nM
